Source: ChEMBL document CHEMBL1156381, “Cacofurans A and B, new furanoditerpenes from a marine sponge” (J Nat Prod, 2001)
In brackets after ≈: the same amount, converted by molar mass. Activity calls are given as the source filed them. No cut-off for these calls is given here.

Experiments:
NBT2 = assay: Disruption of actin cytoskeleton in rat NBT2 cells at 10 ug/mL after 16 hrs by TMR-phalloidin imaging analysis; format: functional, cell-based
How it was run: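 NBT-II rat bladder epithelial carcinoma cells were treated at 10 μg/mL. Cells were then permeabilized and stained with TMR-phalloidin to image the actin cytoskeleton, with control cells for comparison.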

Escherichia coli = assay: Antibacterial activity against Escherichia coli; format: functional, organism-based
Staphylococcus aureus = assay: Antibacterial activity against methicillin-resistant Staphylococcus aureus; format: functional, organism-based
K562 = assay: Cytotoxicity against human K562 cells; format: functional, cell-based
P388 = assay: Cytotoxicity against mouse P388 cells; format: functional, cell-based
Bacillus cereus = assay: Antibacterial activity against Bacillus cereus; format: functional, organism-based
[1] = Toxicity in sea urchin egg assessed as inhibition of development of fertilized egg by light microscopy; design: species or system Tripneustes gratilla
How it was run: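 Eggs and sperm were collected from mature Tripneustes gratilla specimens for the fertilized-egg development assay.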

[2] = Cytotoxicity against rat NBT2 cells assessed as cell survival at 10 ug/mL after 16 hrs by phase contrast microscope; format: functional; details: NBT2, 16 h, read-out: Activity
How it was run: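 Rat bladder epithelial carcinoma NBT-II cells were exposed to 10 μg/mL test agent. Phase contrast images of control and treated cells were recorded after 16 h on an image-based high content imaging workstation.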

| SMILES | Activity (NBT2) | Activity (Escherichia coli) | Activity (Staphylococcus aureus) | IC50 (K562) | IC50 (P388) | Activity (Bacillus cereus) | IC50 [1] | viability at 10 µg/mL [2] |
| --- | --- | --- | --- | --- | --- | --- | --- | --- |
| CC(=O)O[C@@H](Cc1ccoc1)[C@@H]1[C@@]23CCCC(C)(C)[C@@H]2CC[C@]1(C)OC3 [CACOFURAN A] | Active | inactive | inactive | > 1 µg/mL | > 1 µg/mL | inactive | 0.5 µg/mL (≈ 1.39 µM) | 50% |
| CC1(C)CCC[C@@]23CO[C@@](C)(CC[C@@H]12)[C@@H]3[C@@H](O)Cc1ccoc1 [CACOFURAN B] | Active | inactive | inactive | > 1 µg/mL | > 1 µg/mL | inactive | 5 µg/mL (≈ 15.7 µM) | 50% |
